# Reference: the RNAGym collection of RNA variant scans (doi:10.1126/science.aae0568)
# Variants at the floor of the assay were thinned out.
# B1: tRNA (parent)
# chain: GUUCCGUUGGCGUAAUGGUAACGCGUCUCCCUCCUAAGGAGAAGACUGCGGGUUCGAGUCCCGUACGGAACG
# Variants of: B1
# Assay: yeast fitness relative to wild type (ratio to wild type); higher = fitter; tRNA-Arg(CCU), competitive growth, 37 C, YPD
# Procedure, shortened: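 Start and end populations of a pooled competition were compared by 100-nucleotide paired-end sequencing of gene amplicons. The Saccharomyces cerevisiae strains carried tRNA-Arg(CCU) gene variants at the native genomic locus, synthesised with a 3% per-site mutation rate at 69 sites, and competed in YPD at 37°C for 24 hours in six parallel replicates. Darwinian fitness relative to wild type was based on the change in genotype frequencies. Genotypes required ≥ 100 starting reads, and estimates < 0.5 were set to 0.5.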
row,Variant,yeast fitness
1,GUUCAGUUGGCGUAAUCGUAACGCGUCUCCCUCCUAAGGAGAAGACUGCGGGUUCGGGUCCCGUAUGGAACG [C5A G17C A57G C66U],≤ 0.5
2,GUUCAGUUGGCGUAAUAAUAACGCAUCUCCCUCCUAAGGAGAAGACUGCGGGUUAGAGUCCCGUACGGAACG [C5A G17A G18A G25A C55A],0.552
3,GUUCAGUUGGCGUAAUCGUAACGCGUCUCCCUCCUAAGGAGAAGAGUGCGGGUUUGAGUCCCGUACGGAACG [C5A G17C C46G C55U],≤ 0.5
4,GUUCAGUUGGCAUAAUGGUAACGUGUCUUACUCCUAAGGAGAAGACUGCGGGUUCGAGUCCCGUACGGAACG [C5A G12A C24U C29U C30A],≤ 0.5
5,GUUCAGUUGGCAUAAUGGUAACGCGUCUCCCUCCAAAGGAGGAGACUGCGGGUUCGAGUCCCGUUCGGAACG [C5A G12A U35A A42G A65U],≤ 0.5
6,GUUCAGUUGGCGUAAUCGUAACGCGUCUCCCUCCUAAGGAGAAGACUGCGGGUUCGCGUCCCGUACGGAUCG [C5A G17C A57C A70U],≤ 0.5
7,GUUCAGUUGCCGUAAUGGUAACGCGCCUCCCUCCUAAGCAGAAGACUGCGGGUUCGAGUCUCGUACGGAACG [C5A G10C U26C G39C C61U],≤ 0.5
8,GUUCAGUUGGCGUAAUCGUAACGCGUCUCACUCCUAAGGAGAAGACUGCGGGUUCGAGUCCCGUCCGGAACG [C5A G17C C30A A65C],≤ 0.5
9,GUUCAGUUGGCGUAAUCGUAACGCGUUUCCCUCCUAAGGAGAAGACUGCGGGUUCGCGUCCCGUACGGAACG [C5A G17C C27U A57C],≤ 0.5
10,GUUCAGUUGGCAUAAUGGUAACGCGUCUCCCUCCUAAGGAGAAGACAGCGGGUUCGAGUCCCGUACGGAACG [C5A G12A U47A],≤ 0.5
11,GUUCAGUUGGCGUAAUAGUAACGCGUCUCCCUCCUAAGGAGGAGACUGCGGGUUCGAGUCCCGAACGGAACG [C5A G17A A42G U64A],0.606
12,GUUCAGUUGGCAUAAUGGUAACGCGUCUCCCUCCAAAGGAGGAGACUGCGGGUUCGAGUCCCGUCAGGAACG [C5A G12A U35A A42G A65C C66A],0.6
13,GUUCAGUUGGCAUAAUGGUAACGCGUCUCCCUCCUAAGGAGAAGACUGCCGGUUCGAGUCCCGUACGGAACG [C5A G12A G50C],≤ 0.5
14,GUUCAGUUGGCAUAAUGGUAACGCGUCUCCCUGCUAAGGAGAAGACUGCGGGUUCGUGUCCCGUACGGAACG [C5A G12A C33G A57U],≤ 0.5
15,GUUCAGUUGGCGUAAUCCUAACGCGUCUCCCUCCUAAGGAGAAGACUGCGGGUUCGAGUCGCGUACGGAACG [C5A G17C G18C C61G],≤ 0.5
16,GUUCAGUUGGCAUAAUGAUAACGCGUCUCCCUCCUAAGGAGAAGACUGCGGGUUCGAGUCCCGUACGGCACG [C5A G12A G18A A69C],≤ 0.5
17,GUUCAGUUGGCGUAAUAGUAACGCGUCUCCCUCCUAAGGAGAAGACUGCGGGUUCGAGUCCCGUACCGAACG [C5A G17A G67C],0.662
18,GUUCAGUUGGCCUAAUGGUAACGCGUCUCCCUCUUAGGGAGAAGACUGCGGGUUCGAGUCCCGUACGGAACG [C5A G12C C34U A37G],0.562
19,GUUCAGUUGGCGUAAUCGUAACGCGUCUCCCUCCUAAGGAGAAGACUGCGGGUUCGUGUCCCGUACGGAACG [C5A G17C A57U],≤ 0.5

row,Variant,yeast fitness
1,GUUCAGUUGGCGUAAUAGUAACGCGUCUCCCUCCUAAGGAGAAGACUGGGGGUUCGAGUCCCGUACGGAACG [C5A G17A C49G],0.532
2,GUUCAGUUGGCAUAAUGGUAACGCGUCUCCCUCCUAAGGAGAAGGCUGCGGGUUCGAGUCCCGUACGGAACG [C5A G12A A45G],0.551
3,GUUCAGUUGGCGUAAUCCUAACGCGUCUCCCUCCUAAGGAGAAGACUGCGGGUUCGAGUUCCGUACGGAACG [C5A G17C G18C C60U],≤ 0.5
4,GUUCAGUUGGCCUAAUGGUAACGCGUCUCCCUCCUAAGGAGAAGACCGCGGGUUCGAGUCCCGUACGGAACG [C5A G12C U47C],≤ 0.5
5,GUUCAGUUGGCAUAAUGGUAACGCGUCUCCCUCCUAAGGAGAAGGCUGCGGGUUCGAGUCCCGUACAGAACG [C5A G12A A45G G67A],≤ 0.5
6,GUUCAGUUGGCGUAAUAGUAACGUGUCUCCCUCCUCAGGAGAAGACUGCGGGUUCGAGUCCCGUACGGAACG [C5A G17A C24U A36C],0.538
7,GUUCAGUUGGCAUAAUGGUAACGCGUCUACCUCCUAAGGAGAAGACUGCGGGUUCGAGUCCCGUACGCAACG [C5A G12A C29A G68C],0.689
8,GUUCAGUUGGCAUAAUGGUAACGCGUCUCCCUCCGAAGGAGAAGACUGCGGGUUCGAGUCCCGUACGGCACG [C5A G12A U35G A69C],≤ 0.5
9,GUUCAGUUGGCGUAAUAGUAACGCGUCUCCCUCCUAAGGAGAAGACUGCGGGUUCGAGUCCCGUACGGAACG [C5A G17A],0.851
10,GUUCAGUUGGCGUAAUCGUAACGCGUCUCCCUCCUAAGGAGAAGACUGCGGGUUCGAGUCCCGUACGGAACG [C5A G17C],0.652
11,GUUCAGUUGGCAUAAUGGUAACGCGUCUCCCUGCUAAGGAGAAGACUGCGGGUUCGAGUCCCGUACGGAACG [C5A G12A C33G],0.646
12,GUUCAGUUGGCAUAAUGGUAACGCGUCUCCCUCCUAAGGAGAAGACUGCGGGUUCGAGUGCCGUACGGAACG [C5A G12A C60G],≤ 0.5
13,GUUCAGUUGGCGUAAUAGUAACGCGUCUCCCUCCUAAGGAGGAGACUGCGGGUUCGAGUCCCGUACGGAACG [C5A G17A A42G],0.555
14,GUUCAGUUGGCGUAAUAGUAACGCGUCUCCCUCCUAAGGAGGAGACUGCGGGUUCAAGUCCCGUACGGAACG [C5A G17A A42G G56A],≤ 0.5
15,GUUCAGUUGCCGUAAUGGUAACGCGCCUCCCUCCUAAGGAGAAGACUGCGAGUUCGAGUCCCGUACGGAACG [C5A G10C U26C G51A],≤ 0.5
16,GUUCAGUUGGCGUAAUCCUAACGCGUCUCCCUCCUAAGGAGAAGACUGCGGGUUCGAGUCCCGUACGGAACG [C5A G17C G18C],0.579
17,GUUCAGUUGGCAUAAUGGUAACGCGUCUCCCUCCUAAGGAGAAGACUGCGGGUUCGAGUCCCGUACGGAACG [C5A G12A],0.788
18,GUUCAGUUGGCGUAAUCGUAACGCGUCUCCCUCCUAAGGAGAAGACUGCGGGUUCGAGUCCCGUACGGACCG [C5A G17C A70C],≤ 0.5
19,GUUCAGUUGGCGUAAUCGUAACGCGUCUCCCUCCUAAGGAGAAGACUGUGGGUUCGCGUCCCGUACGGAACG [C5A G17C C49U A57C],≤ 0.5
